Data set [1] in a line: Apparent passive permeability from apical to basolateral side in dog RRCK cells. Conditions: MDCK. In kind it is ADME, cell-based, Canis lupus familiaris, MDCKII-LE. The method in brief:
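Passive A→B permeability measured across RRCK cells, a low-transporter line isolated from MDCK cells.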

Data set [2] in a line: Oral bioavailability in rat at 5 mg/kg. The format is ADME, organism-based. Conditions: in vivo. The method in brief:
(§1)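 F from mean AUC0−∞ after single doses: rat 1 mg/kg iv and 5 mg/kg po (n = 3/dose, or iv n = 2); monkey 1 mg/kg iv and 30 mg/kg po, n = 2/dose.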

A short description of data set [3]: Ratio of unbound drug level in brain homogenate to plasma in rat at 1 mg/kg, sc. Set-up: dose 1 mg/kg, route subcutaneous. In kind it is ADME, organism-based.
Data set [4] in a line: Oral bioavailability in monkey at 30 mg/kg. The format is ADME, organism-based, Macaca mulatta. The conditions noted are these: rhesus monkey, in vivo. The method in brief: as §1
Data set [5] is described as follows: Volume of distribution at steady state in monkey. The format is ADME, organism-based, Macaca mulatta. Conditions: rhesus monkey, in vivo; read-out: Vdss.
The nature of data set [6]: Volume of distribution at steady state in rat. The format is ADME, organism-based. Conditions: in vivo, read-out: Vdss.
Data set [7] in a line: Ratio of unbound drug level in brain homogenate to plasma in rat at 1 mg/kg, sc after 4 hrs. Details: dose 1 mg/kg, route subcutaneous. In kind it is ADME, organism-based. In a few lines: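 Rat neuropharmacokinetic study, single 1 mg/kg sc dose, n = 2 per time point. Ratio derived from AUC0−4 of unbound brain versus unbound plasma concentration. Unbound concentrations were corrected using the unbound fraction measured in brain homogenate and in plasma.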

In the case of `Cn1nc(-c2ccccc2)c2ccc(OCc3ccccn3)nc21`, in data set [1], the Papp A→B (in general, the apparent permeability from the apical to the basolateral side of a cell layer) is 0.78 ×10⁻⁶ cm/s.

As to `CCn1nc(-c2cnccc2C)c2ncc(OCc3ccccn3)nc21`, the apical-to-basolateral permeability (Papp A→B) in data set [1] came out at 13.8 ×10⁻⁶ cm/s.

With `Cc1cccnc1-c1nn(C)c2nc(OCc3ccccn3)cnc12`, in data set [1], the Papp A→B amounted to 28.5 ×10⁻⁶ cm/s.

Consider `CCN(CC)C(=O)c1nn(C)c2nc(OCc3ccccn3)cnc12`, for which the bioavailability (in general, dose-corrected exposure relative to a reference, in per cent) in data set [2] was determined as 35%. In addition, the Kp uu in data set [3] worked out at 0.51. Further, in data set [1], the Papp A→B came to 31.5 ×10⁻⁶ cm/s.

For the compound `Cn1nc(-c2cccnc2)c2ccc(OCc3ccccn3)nc21`, the apparent permeability from apical to basolateral (Papp A→B) in data set [1] was 24.4 ×10⁻⁶ cm/s.

Regarding `Cc1ccnnc1-c1nn(C)c2nc(OCc3ccccn3)cnc12`, in data set [1], the Papp A→B turned out to be 21.5 ×10⁻⁶ cm/s.

Take `CCC(C)NC(=O)c1nn(C)c2nc(OCc3cccc(C)n3)ccc12` (stereo not given): the apical-to-basolateral permeability (Papp A→B) in data set [1] stood at 19.8 ×10⁻⁶ cm/s.

Regarding `Cn1nc(-c2ccccn2)c2ccc(OCc3ccccn3)nc21`, the Papp A→B in data set [1] worked out at 11.7 ×10⁻⁶ cm/s.

As to `Cn1nc(-c2cnccc2C(F)(F)F)c2ncc(OCc3ccccn3)nc21`, in data set [1], the Papp A→B is 21.4 ×10⁻⁶ cm/s.

As for `Cn1nc(-c2cccnc2)c2ncc(OCc3ccccn3)nc21`, the apical-to-basolateral permeability (Papp A→B) in data set [1] was determined as 22.5 ×10⁻⁶ cm/s.

Turning to `Cc1c(Cl)cncc1-c1nn(C)c2nc(OCc3ccccn3)cnc12`, the apical-to-basolateral permeability (Papp A→B) in data set [1] was 14.1 ×10⁻⁶ cm/s.

For `Cn1nc(-c2ncccc2OC(F)F)c2ncc(OCc3ccccn3)nc21`, the Papp A→B in data set [1] is 28.7 ×10⁻⁶ cm/s.

On to `C[C@@H]1CCCN1C(=O)c1nn(C)c2nc(OCc3ccccn3)ccc12`, for which the bioavailability in data set [2] came out at 0.4%. Moreover, the Kp uu in data set [3] is 1.01. For the same compound, the Papp A→B in data set [1] came out at 21 ×10⁻⁶ cm/s.

On to `Cc1c(-c2nn(C)c3nc(OCc4ccccn4)cnc23)cnn1C`, for which the Papp A→B in data set [1] came to 14.4 ×10⁻⁶ cm/s.

On to `Cc1ccncc1-c1nn(C2CC2)c2nc(OCc3ccccn3)cnc12`, for which the apical-to-basolateral permeability (Papp A→B) in data set [1] turned out to be 19.6 ×10⁻⁶ cm/s.

For `Cc1ccncc1-c1nn(C)c2nc(OCc3ccccn3)cnc12`, the bioavailability in data set [4] is 67%; in data set [2], 28%. Moreover, the Vd in data set [5] stood at 0.69 L/kg; in data set [6] it was 1.3 L/kg. In addition, the Kp uu at 4 h in data set [7] amounted to 2. Besides, in data set [1], the Papp A→B worked out at 21 ×10⁻⁶ cm/s.
